From PMC3090455 (Analytical biochemistry, 2011)

Key:
Background = format: physicochemical; conditions: [S] 50 μM, Tris/HCl 100 mM pH 9.0, 0.1 mg/mL BSA, 37°C, 4-nitrophenol absorbance
Procedure, shortened: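 Enzyme-free control wells held Tris/HCl (100 mM, pH 9.0, 0.1 mg/mL BSA), preincubated 5 min at 37°C. Substrate was added from a 5 mM DMSO stock working solution to 50 μM final, and product was read kinetically for 5 min. Read-out was 4-nitrophenol absorbance at […] fluorescence (ex 355/em 450 or ex 330/em 465 nm). Signals were converted to molar amounts via 0.005–0.5 μM standard curves; 8 replicates.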

rat mEH [1] = molecular target: T1, rat mEH (Rattus norvegicus, UniProt P07687); assay: Specific activity of rat mEH for absorbent/fluorescent substrates; format: biochemical; conditions: [S] 50 μM, pH 9.0, 37°C, 4-nitrophenyl substrates
T1 sequence (P07687 1-455): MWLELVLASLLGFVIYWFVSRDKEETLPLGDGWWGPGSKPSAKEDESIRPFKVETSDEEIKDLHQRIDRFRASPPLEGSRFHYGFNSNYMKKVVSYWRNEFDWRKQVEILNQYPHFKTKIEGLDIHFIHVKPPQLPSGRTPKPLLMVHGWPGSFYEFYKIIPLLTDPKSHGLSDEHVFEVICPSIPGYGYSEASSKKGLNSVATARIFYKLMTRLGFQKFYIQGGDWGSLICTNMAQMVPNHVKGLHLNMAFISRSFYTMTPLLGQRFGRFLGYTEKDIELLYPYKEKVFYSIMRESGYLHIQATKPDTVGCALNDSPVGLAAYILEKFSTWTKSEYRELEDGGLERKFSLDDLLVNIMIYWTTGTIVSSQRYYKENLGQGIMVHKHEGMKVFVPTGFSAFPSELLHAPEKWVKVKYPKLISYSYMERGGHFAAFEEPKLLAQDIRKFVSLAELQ
Procedure, shortened: (§1)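 Partially purified recombinant enzyme (0.5–80 μg/mL final) in 100 mM Tris/HCl pH 9.0 with 0.1 mg/mL BSA, preincubated 5 min at 37°C. Substrate added at 50 μM final from 5 mM DMSO stock; buffer-only wells gave background. Read kinetically for 5 min: 4-nitrophenol at 450 nm, or fluorescence (coumarin ex 355/em 450; naphthaldehyde ex 330/em 465). Signals converted via standard curves (0.005–0.5 μM); 8 replicates.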

human mEH [2] = molecular target: T2, human mEH (Homo sapiens, UniProt P07099); assay: Specific activity of human mEH for absorbent/fluorescent substrates; format: biochemical; conditions: [S] 50 μM, pH 9.0, 37°C, 4-nitrophenyl substrates
T2 sequence (P07099 1-455): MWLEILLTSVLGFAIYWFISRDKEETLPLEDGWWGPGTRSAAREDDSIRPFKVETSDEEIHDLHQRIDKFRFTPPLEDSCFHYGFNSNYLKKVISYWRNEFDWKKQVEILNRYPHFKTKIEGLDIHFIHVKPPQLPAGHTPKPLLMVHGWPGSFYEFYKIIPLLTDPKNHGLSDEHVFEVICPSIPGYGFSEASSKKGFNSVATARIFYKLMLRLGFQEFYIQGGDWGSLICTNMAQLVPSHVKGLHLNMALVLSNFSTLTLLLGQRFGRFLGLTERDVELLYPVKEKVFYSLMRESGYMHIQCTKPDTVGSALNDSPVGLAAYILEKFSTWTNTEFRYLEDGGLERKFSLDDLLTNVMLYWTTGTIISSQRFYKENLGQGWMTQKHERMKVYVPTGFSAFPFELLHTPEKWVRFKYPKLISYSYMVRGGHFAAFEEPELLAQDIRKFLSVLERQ
Procedure, shortened: as §1

rat mEH [3] = molecular target: T1, rat mEH; assay: Inhibition potency assay with fluorescent substrate 11, rat mEH; format: biochemical
Procedure, shortened: (§2)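 Kinetic fluorescent format: baculovirus-expressed, partially purified enzyme in 100 mM Tris/HCl pH 8.5 with 0.1 mg/mL BSA (final human 1.6, rat 0.5 μg/mL), preincubated 5 min at 30°C with inhibitor (0–200 μM final, from DMSO). Substrate at 25 μM final (rat also tested at 2.5 μM). Naphthaldehyde followed 10 min at 30°C. IC50 regressed from ≥6 points in the linear region; three runs, each in triplicate.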

human mEH [4] = molecular target: T2, human mEH; assay: Inhibition potency assay with fluorescent substrate 11, human mEH; format: biochemical
Procedure, shortened: as §2

rat mEH [5] = molecular target: T1, rat mEH; assay: Inhibition potency assay with [3H]-cSO radiochemical substrate, rat mEH; format: biochemical
Procedure, shortened: (§3)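 Radiochemical format with [3H]-cis-stilbene oxide at 50 μM final. Partially purified recombinant enzyme: rat 1.0, human 3.2 μg/mL. Reaction in 100 mM Tris/HCl pH 9.0 with 0.1 mg/mL BSA, 5 min at 30°C, quenched with isooctane to extract remaining epoxide. Radioactive diol in the aqueous phase counted by liquid scintillation; run in triplicate.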

human mEH [6] = molecular target: T2, human mEH; assay: Inhibition potency assay with [3H]-cSO radiochemical substrate, human mEH; format: biochemical
Procedure, shortened: as §3

rat mEH [7] = molecular target: T1, rat mEH; assay: High throughput screening end-point assay with 11, rat mEH; format: biochemical; conditions: [I] 10 μM, [11] 25 μM, 30 min end-point, room temperature
Procedure, shortened: (§4)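 End-point screen of a pesticide library at 10 μM final. Recombinant partially purified enzyme (human 1.6, rat 0.5 μg/mL final) in 100 mM Tris/HCl pH 8.5 with 0.1 mg/mL BSA, preincubated with compounds 5 min at 30°C. Substrate added to 25 μM, then 30 min at room temperature in the dark before fluorescence reading (ex 330/em 465 nm). Buffer-only background and full-activity control wells; duplicate averages.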

human mEH [8] = molecular target: T2, human mEH; assay: High throughput screening end-point assay with 11, human mEH; format: biochemical; conditions: [I] 10 μM, [11] 25 μM, 30 min end-point, room temperature
Procedure, shortened: as §4

mEH [9] = assay: Retest of screening hits in inhibition potency assay with 11; format: biochemical; conditions: 10 μM
Procedure, shortened: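 Hits from the library screen retested at 10 μM in the kinetic fluorescent format: 5 min preincubation with partially purified enzyme in Tris/HCl pH 8.5 with BSA at 30°C. Then 25 μM substrate, with 6-methoxy-2-naphthaldehyde monitored for 10 min.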

mEH [10] = assay: Retest of screening hits with cSO as substrate; format: biochemical; conditions: suggests false positive in fluorescent assay
[11] = substrate: COc1ccc2cc(C(C#N)OC(=O)OCC3CO3)ccc2c1; assay: Kinetic constants determination, rat mEH; format: biochemical; conditions: other: Tris/HCl pH 9.0 100 mM, 0.1 mg/mL BSA, 37°C
[12] = substrate: COc1ccc2cc(C(C#N)OC(=O)OCC3CO3)ccc2c1; assay: Kinetic constants determination, human mEH; format: biochemical; conditions: other: Tris/HCl pH 9.0 100 mM, 0.1 mg/mL BSA, 37°C
[13] = IC50, Rat mEH, 11 as substrate, [11] 25 μM, enzyme 0.5 μg/mL, pH 8.5, 30°C

Molecule: O=C(OCC1CO1)Oc1ccc([N+](=O)[O-])cc1 (stereo not drawn) [compound 6, 4-Nitrophenyl (oxiran-2-yl)methyl carbonate]
- background hydrolysis (Background): 0.31 ± 0.02 nmol/min
- Rat mEH S/B (signal to background ratio) (rat mEH [1]): 5
- Rat mEH S/N (signal to noise ratio) (rat mEH [1]): 32
- Rat mEH Spec. act. (rat mEH [1]): 29 ± 2 nmol/min/mg
- Rat mEH Z' (screening window coefficient) (rat mEH [1]): 0.67
- Human mEH S/B (signal to background ratio) (human mEH [2]): 3
- Human mEH S/N (signal to noise ratio) (human mEH [2]): 53
- Human mEH Spec. act. (human mEH [2]): 51 ± 2 nmol/min/mg
- Human mEH Z' (screening window coefficient) (human mEH [2]): 0.82

Molecule: CCCCCCCC/C=C/CCCCCCCC(N)=O [B, elaidamide]
- IC50 (rat mEH [3]; read-out: IC50, Rat mEH, 11 as substrate, [11] 25 μM, enzyme 0.5 μg/mL, pH 8.5, 30°C): 63000 ± 5000 nM
- IC50 (human mEH [4]; read-out: IC50, Human mEH, 11 as substrate, [11] 25 μM, enzyme 1.6 μg/mL, pH 8.5, 30°C): 140000 ± 13000 nM
- IC50 (rat mEH [5]; read-out: IC50, Rat mEH, cSO as substrate, [cSO] 50 μM, enzyme 1.0 μg/mL): 500 ± 100 nM
- IC50 (human mEH [6]; read-out: IC50, Human mEH, cSO as substrate, [cSO] 50 μM, enzyme 3.2 μg/mL): 1000 ± 100 nM

Molecule: CCCCCCC(O)CCCCCCCCCCC(N)=O (stereo not drawn) [C, 12-hydroxy-octadecanamide]
- IC50 (rat mEH [3]; [13]): 123000 ± 13000 nM
- IC50 (human mEH [4]): > 200000 nM
- IC50 (rat mEH [5]): 1100 ± 100 nM
- IC50 (human mEH [6]): 2600 ± 300 nM

Molecule: CCCCCCCCCSC(C)C(N)=O (stereo not drawn) [A, 2-nonylsulfanyl-propionamide]
- IC50 (rat mEH [3]; [13]): 4200 ± 700 nM
- IC50 (rat mEH [3]; IC50, rat mEH, 11 as substrate near its KM, [11] = 2.5 μM): 500 nM
- IC50 (rat mEH [5]): 400 ± 100 nM
- IC50 (human mEH [6]): 500 ± 100 nM

Molecule: Brc1ccc(Oc2ccc(Br)cc2Br)c(Br)c1 [BDE47]
- inhibition of rat mEH in library screen (rat mEH [7]): significant inhibition
- inhibition of human mEH in library screen (human mEH [8]): significant inhibition
- mEH inhibition on retest with 11 in the inhibition potency assay (mEH [9]): confirmed mEH inhibition
- mEH inhibition with cSO as substrate (mEH [10]): no inhibition was observed

Molecule: Oc1cc(Cl)ccc1Oc1ccc(Cl)cc1Cl [triclosan]
- inhibition of rat mEH in library screen (rat mEH [7]): significant inhibition
- inhibition of human mEH in library screen (human mEH [8]): significant inhibition
- mEH inhibition on retest with 11 in the inhibition potency assay (mEH [9]): confirmed mEH inhibition
- mEH inhibition with cSO as substrate (mEH [10]): no inhibition was observed

Molecule: CC(C)[C@H](C(=O)O[C@H](C#N)c1cccc(Oc2ccccc2)c1)c1ccc(Cl)cc1 [Asana]
- inhibition of rat mEH in library screen (rat mEH [7]): significant inhibition
- inhibition of human mEH in library screen (human mEH [8]): significant inhibition
- mEH inhibition on retest with 11 in the inhibition potency assay (mEH [9]): confirmed mEH inhibition
- mEH inhibition with cSO as substrate (mEH [10]): no inhibition was observed

B1: rat mEH (Rattus norvegicus) (protein)
chain: T1 sequence (P07687 1-455)
- Km [11]: 2.3 ± 0.4 µM
- Vmax [11]: 0.089 µmol/min/mg
- Vmax/Km [11]: 40000 µL/min/mg

B2: human mEH (Homo sapiens) (protein)
chain: T2 sequence (P07099 1-455)
- Km [12]: 3.8 ± 0.6 µM
- Vmax [12]: 0.042 µmol/min/mg
- Vmax/Km [12]: 11000 µL/min/mg
